What all share (details): stereoisomer not certain
The target of one experiment is T1, OR1A2 (Homo sapiens) (UniProt Q9Y585).
T1 sequence (whole entry): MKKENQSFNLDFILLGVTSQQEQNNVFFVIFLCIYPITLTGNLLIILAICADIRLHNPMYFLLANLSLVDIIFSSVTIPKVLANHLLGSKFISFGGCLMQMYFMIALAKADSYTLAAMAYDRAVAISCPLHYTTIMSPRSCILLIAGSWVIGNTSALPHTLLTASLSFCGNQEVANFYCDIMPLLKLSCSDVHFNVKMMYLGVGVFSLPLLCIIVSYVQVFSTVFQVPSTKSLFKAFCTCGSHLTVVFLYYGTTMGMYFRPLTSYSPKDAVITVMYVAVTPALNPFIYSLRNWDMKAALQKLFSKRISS
Summed up: (§1)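 Values were gathered from published papers (main text and supplementary material), with extra details requested from the original authors when needed, and checked for typos and inconsistencies. Each receptor–molecule pair is called responsive (active) if the original authors judged the measured signal statistically different from baseline, and non-responsive (inactive) otherwise. Assay methods varied by source, often transient mammalian cell-line luciferase assays. Recorded details include cell line, G-protein, co-transfected protein and tags.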

Experiment [1] concerns OR1A1 G108A N109K A154T N155S. Put shortly:
as §1

A further experiment has as its system OR1A1 G108A N109K. Put shortly:
as §1

The subject of the next experiment is OR1A1 G108A. Summed up:
as §1

The next experiment deals with OR1A1 I114T. Put shortly: as §1
The next experiment relates to OR1A1 I205V. Put shortly: as §1
In a further experiment the test system is OR1A1 N109K. Put shortly:
as §1

Another experiment relates to OR1A1 T110A. Put shortly: as §1
In the next experiment the test system is OR1A1 T277V. Summed up:
as §1

Another experiment deals with OR1A1 T99M. Put shortly: as §1
The test system of the next experiment is OR1A1 V254T. Put shortly:
as §1

The subject of a further experiment is OR1A2 A108G K109N S155N. Put shortly:
as §1

Experiment [2] concerns OR1A2 A108G K109N T154A S155N. Put shortly: as §1
In another experiment the test system is OR1A2 A108G K109N T154A. Summed up: as §1
Another experiment deals with OR1A2 A108G K109N. Put shortly: as §1
The test system of the next experiment is OR1A2 A108G T154A S155N. Put shortly: as §1
The subject of another experiment is OR1A2 A108G. Summed up: as §1
The subject of another experiment is OR1A2 K109N T154A S155N. Summed up: as §1
The next experiment relates to OR1A2 K109N. Put shortly:
as §1

For the next experiment, the system named is T2, OR1A2 G256C W293C.
T2 sequence (whole entry): T1 sequence (whole entry) with G256C, W293C
Summed up: as §1

Positions count from the first letter of the chain named.

Chain of OR1A1 T99M (as listed by the source, stated change not applied): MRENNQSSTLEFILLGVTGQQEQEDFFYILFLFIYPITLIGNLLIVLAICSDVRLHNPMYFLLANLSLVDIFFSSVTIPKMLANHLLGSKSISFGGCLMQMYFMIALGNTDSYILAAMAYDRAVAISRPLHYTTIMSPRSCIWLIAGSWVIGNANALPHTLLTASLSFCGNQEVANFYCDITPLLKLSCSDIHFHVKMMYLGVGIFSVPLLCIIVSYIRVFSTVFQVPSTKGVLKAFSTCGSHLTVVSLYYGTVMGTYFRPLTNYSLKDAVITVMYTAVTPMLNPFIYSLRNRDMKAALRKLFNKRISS
Chain of OR1A1 I114T (as listed by the source, stated change not applied): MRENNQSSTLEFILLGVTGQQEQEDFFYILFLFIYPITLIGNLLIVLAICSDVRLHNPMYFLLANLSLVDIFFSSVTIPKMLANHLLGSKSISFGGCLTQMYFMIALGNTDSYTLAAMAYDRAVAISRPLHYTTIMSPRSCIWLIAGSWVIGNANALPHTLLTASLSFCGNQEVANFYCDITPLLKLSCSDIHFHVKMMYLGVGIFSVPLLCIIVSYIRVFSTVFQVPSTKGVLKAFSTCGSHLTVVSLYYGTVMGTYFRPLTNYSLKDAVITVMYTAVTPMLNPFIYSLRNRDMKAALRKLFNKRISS
Chain of OR1A1 I205V (as listed by the source, stated change not applied): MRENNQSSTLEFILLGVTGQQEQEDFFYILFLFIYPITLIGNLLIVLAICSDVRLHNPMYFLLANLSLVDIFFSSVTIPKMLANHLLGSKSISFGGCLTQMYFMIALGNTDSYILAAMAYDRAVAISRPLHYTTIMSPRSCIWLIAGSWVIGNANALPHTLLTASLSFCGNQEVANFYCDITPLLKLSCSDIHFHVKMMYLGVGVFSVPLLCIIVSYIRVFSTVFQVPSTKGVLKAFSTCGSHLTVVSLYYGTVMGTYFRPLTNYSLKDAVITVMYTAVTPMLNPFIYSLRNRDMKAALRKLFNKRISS
Chain of OR1A1 T110A (as listed by the source, stated change not applied): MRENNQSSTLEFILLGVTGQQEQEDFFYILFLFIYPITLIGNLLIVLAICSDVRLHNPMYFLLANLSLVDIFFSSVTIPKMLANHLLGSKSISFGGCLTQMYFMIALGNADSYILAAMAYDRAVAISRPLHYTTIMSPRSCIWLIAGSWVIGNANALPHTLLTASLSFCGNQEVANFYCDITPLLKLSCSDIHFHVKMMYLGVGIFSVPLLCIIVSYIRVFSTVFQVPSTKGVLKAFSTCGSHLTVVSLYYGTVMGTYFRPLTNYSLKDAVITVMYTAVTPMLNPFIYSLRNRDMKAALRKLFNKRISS
Chain of OR1A2 K109N (as listed by the source, stated change not applied): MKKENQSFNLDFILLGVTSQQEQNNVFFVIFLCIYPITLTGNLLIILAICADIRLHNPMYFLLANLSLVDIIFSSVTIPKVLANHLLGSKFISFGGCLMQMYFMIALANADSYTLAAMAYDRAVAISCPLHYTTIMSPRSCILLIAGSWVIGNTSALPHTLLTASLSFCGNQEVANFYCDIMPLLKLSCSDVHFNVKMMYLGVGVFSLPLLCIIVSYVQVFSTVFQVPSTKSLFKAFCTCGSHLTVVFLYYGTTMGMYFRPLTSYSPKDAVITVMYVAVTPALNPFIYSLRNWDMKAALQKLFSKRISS
Chain of OR1A1 T277V (as listed by the source, stated change not applied): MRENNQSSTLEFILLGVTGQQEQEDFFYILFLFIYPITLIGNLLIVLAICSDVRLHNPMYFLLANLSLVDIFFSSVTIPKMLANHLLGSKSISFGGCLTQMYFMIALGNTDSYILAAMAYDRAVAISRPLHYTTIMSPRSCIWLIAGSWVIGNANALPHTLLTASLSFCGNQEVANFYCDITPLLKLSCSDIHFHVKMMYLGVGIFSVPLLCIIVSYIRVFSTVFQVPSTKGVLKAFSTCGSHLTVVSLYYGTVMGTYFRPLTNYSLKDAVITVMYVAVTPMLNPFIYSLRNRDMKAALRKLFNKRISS
Chain of OR1A1 G108A (as listed by the source, stated change not applied): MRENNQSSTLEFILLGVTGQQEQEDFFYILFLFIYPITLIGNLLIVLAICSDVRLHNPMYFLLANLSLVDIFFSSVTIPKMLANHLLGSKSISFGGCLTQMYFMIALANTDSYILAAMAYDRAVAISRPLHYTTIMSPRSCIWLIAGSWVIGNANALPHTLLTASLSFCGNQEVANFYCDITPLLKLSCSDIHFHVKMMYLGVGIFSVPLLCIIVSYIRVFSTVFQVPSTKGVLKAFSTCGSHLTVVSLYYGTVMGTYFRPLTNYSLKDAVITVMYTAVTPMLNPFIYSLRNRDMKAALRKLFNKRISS
Chain of OR1A1 N109K (as listed by the source, stated change not applied): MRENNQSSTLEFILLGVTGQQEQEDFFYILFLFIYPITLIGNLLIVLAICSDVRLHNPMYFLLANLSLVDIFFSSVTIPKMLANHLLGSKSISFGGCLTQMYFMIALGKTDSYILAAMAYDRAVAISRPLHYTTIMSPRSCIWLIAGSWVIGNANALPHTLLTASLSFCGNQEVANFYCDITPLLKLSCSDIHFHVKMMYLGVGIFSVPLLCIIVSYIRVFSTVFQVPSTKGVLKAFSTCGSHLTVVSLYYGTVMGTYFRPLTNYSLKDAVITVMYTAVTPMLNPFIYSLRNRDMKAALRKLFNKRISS
Chain of OR1A2 A108G (as listed by the source, stated change not applied): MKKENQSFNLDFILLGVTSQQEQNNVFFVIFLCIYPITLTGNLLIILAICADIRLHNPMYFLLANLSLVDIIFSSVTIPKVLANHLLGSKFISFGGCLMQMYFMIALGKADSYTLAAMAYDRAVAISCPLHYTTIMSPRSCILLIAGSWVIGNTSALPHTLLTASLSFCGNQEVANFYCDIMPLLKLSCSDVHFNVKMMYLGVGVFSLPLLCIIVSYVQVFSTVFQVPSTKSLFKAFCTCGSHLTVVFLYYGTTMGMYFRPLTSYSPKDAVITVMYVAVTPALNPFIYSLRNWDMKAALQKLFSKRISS
Chain of OR1A1 V254T (as listed by the source, stated change not applied): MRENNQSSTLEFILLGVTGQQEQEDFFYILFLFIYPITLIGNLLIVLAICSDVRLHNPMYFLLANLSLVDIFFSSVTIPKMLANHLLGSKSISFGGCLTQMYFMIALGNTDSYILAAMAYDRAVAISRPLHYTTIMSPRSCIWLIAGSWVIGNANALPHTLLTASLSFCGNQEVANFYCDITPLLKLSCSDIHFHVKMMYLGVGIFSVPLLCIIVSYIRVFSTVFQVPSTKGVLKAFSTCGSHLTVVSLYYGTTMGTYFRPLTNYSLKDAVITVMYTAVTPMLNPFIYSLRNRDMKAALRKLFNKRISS

With `CSCCC=O`, the “odorant receptor agonist call” value with OR1A2 (Homo sapiens) was “inactive”.

For the compound `CC(=O)OCCC(C)C`, in the experiment with OR1A2 (Homo sapiens), the “odorant receptor agonist call” value was “inactive”.

On to `C=C(C)C1CC=C(C)C(O)C1` (stereo not drawn), for which, in the experiment with OR1A2 (Homo sapiens), the “odorant receptor agonist call” value was “active”.

As for `CC(C)=CCCC(C)=CCCC(C)=CCO`, in the experiment with OR1A2 (Homo sapiens), the “odorant receptor agonist call” value is “inactive”.

`CCCCCCC(=O)[O-].[H+]`: in the experiment with OR1A2 (Homo sapiens), the “odorant receptor agonist call” value is “inactive”.

Regarding `CC(=O)CCc1ccc(O)cc1`, the “odorant receptor agonist call” value in the experiment with OR1A2 (Homo sapiens) was “inactive”.

Consider `CCCCS`, for which the “odorant receptor agonist call” value with OR1A2 (Homo sapiens) was “inactive”.

With `CC(C)=CCCC(C)CCO` (stereo not drawn), the “odorant receptor agonist call” value (in [1]; in the experiment on OR1A1 G108A N109K; with OR1A1 G108A; with OR1A1 N109K) was “inactive” in each case. For the same compound, the “odorant receptor agonist call” value in the experiment on OR1A1 I114T, in the experiment on OR1A1 I205V, with OR1A1 T110A, with OR1A1 T277V, in the experiment with OR1A1 T99M and with OR1A1 V254T was “active” throughout. In addition, the “odorant receptor agonist call” value (with OR1A2 (Homo sapiens); in the experiment on OR1A2 A108G K109N S155N; in [2]; with OR1A2 A108G K109N T154A; in the experiment with OR1A2 A108G K109N; in the experiment with OR1A2 A108G T154A S155N) was “active” in each case. For the same compound, the “odorant receptor agonist call” value with OR1A2 A108G, with OR1A2 K109N T154A S155N and with OR1A2 K109N was “active” in each case.

On to `CCc1ncc(C)nc1CC`, for which, in the experiment with OR1A2 (Homo sapiens), the “odorant receptor agonist call” value is “inactive”.

On to `C1CCNC1`, for which the “odorant receptor agonist call” value with OR1A2 (Homo sapiens) is “inactive”.

Turning to `C=CC(O)CCCCC` (stereo not drawn), the “odorant receptor agonist call” value with OR1A2 (Homo sapiens) is “inactive”.

For `CC1(C)C2CC=C(C=O)C1C2` (stereo not drawn), in the experiment with OR1A2 (Homo sapiens), the “odorant receptor agonist call” value was “inactive”.

`CCCCCCCC=CC=CC=O`: the “odorant receptor agonist call” value with OR1A2 (Homo sapiens) was “inactive”.

As for `CC(CO)CS` (stereo not drawn), the “odorant receptor agonist call” value in the experiment with OR1A2 (Homo sapiens) was “inactive”.

As for `CCCC(C)C=O` (stereo not drawn), the “odorant receptor agonist call” value with OR1A2 (Homo sapiens) was “inactive”.

Take `C=CC(C)=CCC=C(C)CCC=C(C)C`: the “odorant receptor agonist call” value in the experiment with OR1A2 (Homo sapiens) was “inactive”.

Regarding `CCCCCC(=O)C(C)C(C)=O` (stereo not drawn), the “odorant receptor agonist call” value with OR1A2 (Homo sapiens) was “inactive”.

On to `COc1ccccc1`, for which the “odorant receptor agonist call” value with OR1A2 (Homo sapiens) is “inactive”.

`CCCCCCO`: in the experiment with OR1A2 (Homo sapiens), the “odorant receptor agonist call” value was “inactive”.

For the compound `COc1nccnc1C(C)C`, the “odorant receptor agonist call” value with OR1A2 (Homo sapiens) is “inactive”.

As for `CCCCCC=CCCC=O`, the “odorant receptor agonist call” value in the experiment with OR1A2 (Homo sapiens) is “active”.

With `CCCCC(=O)O`, the “odorant receptor agonist call” value with OR1A2 (Homo sapiens) was “inactive”.

Turning to `CCCCCC=CC=CC=O`, in the experiment with OR1A2 (Homo sapiens), the “odorant receptor agonist call” value was “active”.

Consider `C=C(C)C1CC=C(C)CC1` (stereo not drawn), for which the “odorant receptor agonist call” value with OR1A2 (Homo sapiens) was “active”.

Turning to `CCCCC(S)C(C)CO` (stereo not drawn), the “odorant receptor agonist call” value in the experiment with OR1A2 (Homo sapiens) is “active”.

For the compound `CCCCCC=O`, in the experiment with OR1A2 (Homo sapiens), the “odorant receptor agonist call” value was “inactive”.

For the compound `CCc1nccnc1CC`, the “odorant receptor agonist call” value with OR1A2 (Homo sapiens) is “inactive”.

Take `CCCCCCCO`: the “odorant receptor agonist call” value with OR1A2 (Homo sapiens) was “inactive”.

Take `CCC=CCCCCCC=O`: the “odorant receptor agonist call” value with OR1A2 (Homo sapiens) was “active”.

Regarding `C=CC(=O)CCCCC`, the “odorant receptor agonist call” value in the experiment with OR1A2 (Homo sapiens) is “active”.

On to `C=CC(C)(O)CCC=C(C)CCC=C(C)C` (stereo not drawn), for which, in the experiment with OR1A2 (Homo sapiens), the “odorant receptor agonist call” value is “active”.

As to `Cc1cnccn1`, the “odorant receptor agonist call” value with OR1A2 (Homo sapiens) is “inactive”.

For `COC(C=C(C)CCC=C(C)C)OC`, the “odorant receptor agonist call” value in the experiment with OR1A2 (Homo sapiens) was “inactive”.

With `Cc1nccnc1C`, the “odorant receptor agonist call” value in the experiment with OR1A2 (Homo sapiens) was “inactive”.

For the compound `COc1nccnc1CC(C)C`, in the experiment with OR1A2 (Homo sapiens), the “odorant receptor agonist call” value was “inactive”.

For `CCC(C)c1nccnc1OC` (stereo not drawn), the “odorant receptor agonist call” value in the experiment with OR1A2 (Homo sapiens) was “inactive”.

For the compound `CC(=O)c1c(C)c([N+](=O)[O-])c(C(C)(C)C)c([N+](=O)[O-])c1C`, the “odorant receptor agonist call” value with OR1A2 (Homo sapiens) was “inactive”.

In the case of `CC(C)=CCCC(C)=CC#N`, the “odorant receptor agonist call” value with OR1A2 (Homo sapiens) was “inactive”.

For `CCC=CCCC=CC=O`, the “odorant receptor agonist call” value with OR1A2 (Homo sapiens) was “inactive”.

`CC=CC(=O)C1=C(C)CCCC1(C)C`: the “odorant receptor agonist call” value with OR1A2 (Homo sapiens) is “inactive”.

Turning to `CC(=O)C=CC1=C(C)CCCC1(C)C`, the “odorant receptor agonist call” value with OR1A2 (Homo sapiens) is “active”.

`CC1=C(O)C(=O)C(C)O1` (stereo not drawn): the “odorant receptor agonist call” value in the experiment with OR1A2 (Homo sapiens) and in the experiment with OR1A2 G256C W293C was “inactive” each time.

In the case of `CCCCCC(S)C(C)CO` (stereo not drawn), the “odorant receptor agonist call” value in the experiment with OR1A2 (Homo sapiens) is “inactive”.

For `CC(=O)C=CC1C(C)=CCCC1(C)C` (stereo not drawn), the “odorant receptor agonist call” value with OR1A2 (Homo sapiens) was “active”.

In the case of `CC1=C(O)C(=O)OC1C` (stereo not drawn), the “odorant receptor agonist call” value with OR1A2 (Homo sapiens) and with OR1A2 G256C W293C was “inactive” each time.

As to `CCCCCCCC(=O)[O-].[H+]`, in the experiment with OR1A2 (Homo sapiens), the “odorant receptor agonist call” value was “inactive”.

Turning to `CCCCCCCCCO`, the “odorant receptor agonist call” value in the experiment with OR1A2 (Homo sapiens) is “inactive”.

Consider `CCCCC=CC=CC=O`, for which the “odorant receptor agonist call” value with OR1A2 (Homo sapiens) is “inactive”.

On to `Cc1cnc(C)c(C)n1`, for which the “odorant receptor agonist call” value with OR1A2 (Homo sapiens) and in the experiment with OR1A2 G256C W293C was “inactive” throughout.

On to `C=CC(=O)CC`, for which the “odorant receptor agonist call” value with OR1A2 (Homo sapiens) was “inactive”.

Turning to `CCC(S)C(C)CO` (stereo not drawn), the “odorant receptor agonist call” value with OR1A2 (Homo sapiens) was “inactive”.

Take `CCC1OC(=O)C(O)=C1C` (stereo not drawn): the “odorant receptor agonist call” value with OR1A2 (Homo sapiens) and in the experiment with OR1A2 G256C W293C was “inactive” in each case.

For the compound `CSCCCO`, the “odorant receptor agonist call” value with OR1A2 (Homo sapiens) is “inactive”.

For the compound `CCCCCO`, the “odorant receptor agonist call” value with OR1A2 (Homo sapiens) is “inactive”.

For `CCCCCCCCC(=O)O`, the “odorant receptor agonist call” value with OR1A2 (Homo sapiens) was “inactive”.

As to `CC(CC=O)CCCC(C)(C)O` (stereo not drawn), the “odorant receptor agonist call” value in the experiment with OR1A2 (Homo sapiens) was “active”.

Take `CCCCCCC=CCCC=O`: the “odorant receptor agonist call” value in the experiment with OR1A2 (Homo sapiens) and with OR1A2 G256C W293C was “inactive” throughout.

Take `CC(C)=CCCC(C)CC(=O)O` (stereo not drawn): the “odorant receptor agonist call” value with OR1A2 (Homo sapiens) is “inactive”.

Turning to `O=C([O-])CCC(=O)[O-].[H+].[H+]`, the “odorant receptor agonist call” value with OR1A2 (Homo sapiens) is “inactive”.

On to `CCc1cnccn1`, for which the “odorant receptor agonist call” value with OR1A2 (Homo sapiens) was “inactive”.

With `CC=CC(=O)C1=C(C)C=CCC1(C)C`, the “odorant receptor agonist call” value with OR1A2 (Homo sapiens) was “inactive”.

Turning to `CCC1OC(C)=C(O)C1=O` (stereo not drawn), the “odorant receptor agonist call” value in the experiment with OR1A2 (Homo sapiens) and with OR1A2 G256C W293C was “inactive” in each case.

On to `CC1CCCCCCCCCCCCC(=O)C1` (stereo not drawn), for which the “odorant receptor agonist call” value in the experiment with OR1A2 (Homo sapiens) is “inactive”.

As to `O=C([O-])CCCCC(=O)[O-].[H+].[H+]`, in the experiment with OR1A2 (Homo sapiens), the “odorant receptor agonist call” value is “inactive”.

With `CCCCCCCCO`, the “odorant receptor agonist call” value in the experiment with OR1A2 (Homo sapiens) was “active”.

As for `CC(C)C12CCC(C)(CC1)O2`, the “odorant receptor agonist call” value in the experiment with OR1A2 (Homo sapiens) is “inactive”.

As to `CCCC(S)CCOC(C)=O` (stereo not drawn), the “odorant receptor agonist call” value with OR1A2 (Homo sapiens) and in the experiment with OR1A2 G256C W293C was “inactive” each time.

Consider `C=C(C)C1CC=C(C)C(OC(C)=O)C1` (stereo not drawn), for which the “odorant receptor agonist call” value with OR1A2 (Homo sapiens) was “inactive”.

In the case of `CN(C)C`, the “odorant receptor agonist call” value with OR1A2 (Homo sapiens) is “inactive”.

As for `CCCCCCC=CC=O`, the “odorant receptor agonist call” value in the experiment with OR1A2 (Homo sapiens) is “inactive”.

On to `CC1CCC(C(C)C)C(=O)C1` (stereo not drawn), for which the “odorant receptor agonist call” value with OR1A2 (Homo sapiens) is “inactive”.

For the compound `CC1=NC(C)C(C)S1` (stereo not drawn), the “odorant receptor agonist call” value in the experiment with OR1A2 (Homo sapiens) and with OR1A2 G256C W293C was “inactive” each time.

Values taken from the M2OR odorant receptor database.
